Experimental data taken from ChEMBL document CHEMBL3352171, “Synthesis and biological evaluation of andrographolide analogues as anti-cancer agents” (Eur J Med Chem, 2014).
Calls of active or inactive are those of the source. The rule behind the calls is not given here.

How the values were obtained:
[1] = system: HEK293; assay: Cytotoxicity against HEK293 cells after 48 hrs by MTT assay; format: functional; conditions: Homo sapiens, HEK293, 48 h; read-out: LC50 (the source's name)
Method in brief: (§1)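 Cells seeded at 10,000 per well and exposed to increasing compound concentrations for 48 h. After a PBS wash, MTT (2.5 mg/mL) was added for 6 h at 37 °C, then detergent (10% NP-40, 4 mM HCl), and absorbance was read at 570 nm. LC50 is the concentration causing 50% cell death. Values are means of three independent experiments.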

[2] = system: Vero; assay: Cytotoxicity against african green monkey Vero cells after 48 hrs by MTT assay; format: cell-based; conditions: chlorocebus sabaeus; method in brief: as §1
[3] = Retention time of the compound by HPLC method; format: physicochemical
[4] = system: HEK293; assay: Induction of apoptosis in HEK293 cells assessed as apoptotic nuclei formation at 10 uM after 48 hrs by DAPI staining based fluorescence microscopy; format: functional, cell-based; conditions: Homo sapiens
[5] = system: HEK293; assay: Induction of cell death in HEK293 cells at 15 to 20 uM after 48 hrs by DAPI staining based fluorescence microscopy; format: functional; conditions: Homo sapiens
[6] = system: HEK293; assay: Induction of apoptosis in HEK293 cells at 5 to 20 uM after 48 hrs by DAPI staining based fluorescence microscopy; format: functional, cell-based; conditions: Homo sapiens
[7] = system: MCF7; assay: Cytotoxicity against human MCF7 cells after 48 hrs by MTT assay; format: functional; conditions: MCF7, 48 h, read-out: LC50 (the source's name); method in brief: as §1
[8] = Cytotoxicity against human MCF10A cells after 48 hrs by MTT assay; format: cell-based; conditions: mcf-10a; method in brief: as §1
[9] = system: HEK293; assay: Induction of apoptosis in HEK293 cells at 5 uM after 48 hrs by propidium iodide staining based flow cytometry (reference value: 24.26 +/- 0.8%); format: functional, Homo sapiens
[10] = system: HEK293; assay: Induction of apoptosis in HEK293 cells at 10 uM after 48 hrs by propidium iodide staining based flow cytometry (reference value: 24.26 +/- 0.8%); format: functional, Homo sapiens
[11] = system: HEK293; assay: Induction of apoptosis in HEK293 cells at 15 uM after 48 hrs by propidium iodide staining based flow cytometry (reference value: 24.26 +/- 0.8%); format: functional, Homo sapiens
[12] = system: HEK293; assay: Induction of apoptosis in HEK293 cells at 20 uM after 48 hrs by propidium iodide staining based flow cytometry (reference value: 24.26 +/- 0.8%); format: functional, Homo sapiens
[13] = system: HEK293; assay: Induction of cell cycle arrest in HEK293 cells assessed as accumulation at G1 phase at 5 uM after 48 hrs by propidium iodide staining based flow cytometry (reference value: 53.21 +/- 0.8%); format: functional, Homo sapiens
[14] = system: HEK293; assay: Induction of cell cycle arrest in HEK293 cells assessed as accumulation at G1 phase at 10 uM after 48 hrs by propidium iodide staining based flow cytometry (reference value: 53.21 +/- 0.8%); format: functional, Homo sapiens
[15] = system: HEK293; assay: Induction of cell cycle arrest in HEK293 cells assessed as accumulation at G1 phase at 15 uM after 48 hrs by propidium iodide staining based flow cytometry (reference value: 53.21 +/- 0.8%); format: functional, Homo sapiens
[16] = system: HEK293; assay: Induction of cell cycle arrest in HEK293 cells assessed as accumulation at G1 phase at 20 uM after 48 hrs by propidium iodide staining based flow cytometry (reference value: 53.21 +/- 0.8%); format: functional, Homo sapiens
[17] = system: HEK293; assay: Induction of cell cycle arrest in HEK293 cells assessed as accumulation at S phase at 5 uM after 48 hrs by propidium iodide staining based flow cytometry (reference value: 19.9 +/- 0.5%); format: functional, Homo sapiens
[18] = system: HEK293; assay: Induction of cell cycle arrest in HEK293 cells assessed as accumulation at S phase at 10 uM after 48 hrs by propidium iodide staining based flow cytometry (reference value: 19.9 +/- 0.5%); format: functional, Homo sapiens
[19] = system: HEK293; assay: Induction of cell cycle arrest in HEK293 cells assessed as accumulation at S phase at 15 uM after 48 hrs by propidium iodide staining based flow cytometry (reference value: 19.9 +/- 0.5%); format: functional, Homo sapiens
[20] = system: HEK293; assay: Induction of cell cycle arrest in HEK293 cells assessed as accumulation at S phase at 20 uM after 48 hrs by propidium iodide staining based flow cytometry (reference value: 19.9 +/- 0.5%); format: functional, Homo sapiens
[21] = system: HEK293; assay: Induction of cell cycle arrest in HEK293 cells assessed as accumulation at G2/M phase at 5 uM after 48 hrs by propidium iodide staining based flow cytometry (reference value: 2.63 +/- 0.7%); format: functional, Homo sapiens
[22] = system: HEK293; assay: Induction of cell cycle arrest in HEK293 cells assessed as accumulation at G2/M phase at 10 uM after 48 hrs by propidium iodide staining based flow cytometry (reference value: 2.63 +/- 0.7%); format: functional, Homo sapiens
[23] = system: HEK293; assay: Induction of cell cycle arrest in HEK293 cells assessed as accumulation at G2/M phase at 15 uM after 48 hrs by propidium iodide staining based flow cytometry (reference value: 2.63 +/- 0.7%); format: functional, Homo sapiens
[24] = system: HEK293; assay: Induction of cell cycle arrest in HEK293 cells assessed as accumulation at G2/M phase at 20 uM after 48 hrs by propidium iodide staining based flow cytometry (reference value: 2.63 +/- 0.7%); format: functional, Homo sapiens
[25] = system: HEK293; assay: Induction of apoptosis in HEK293 cells at 20 uM after 48 hrs by propidium iodide staining based flow cytometry relative to untreated control; format: functional, Homo sapiens
[26] = system: HEK293; assay: Increase in caspase-3 expression in HEK293 cells at LC50 level after 48 hrs by immunocytochemistry; format: functional, cell-based; conditions: Homo sapiens
[27] = biological target: T1, Nuclear factor NF-kappa-B complex (Homo sapiens) (UniProt Q00653+P19838+Q04206); assay: Inhibition of NFkappaB (unknown origin) expressed in HEK293 cells assessed as reduction in transcriptional activity after 48 hrs by luciferase reporter gene assay; format: cell-based
T1 sequence (P19838 whole entry, looked up): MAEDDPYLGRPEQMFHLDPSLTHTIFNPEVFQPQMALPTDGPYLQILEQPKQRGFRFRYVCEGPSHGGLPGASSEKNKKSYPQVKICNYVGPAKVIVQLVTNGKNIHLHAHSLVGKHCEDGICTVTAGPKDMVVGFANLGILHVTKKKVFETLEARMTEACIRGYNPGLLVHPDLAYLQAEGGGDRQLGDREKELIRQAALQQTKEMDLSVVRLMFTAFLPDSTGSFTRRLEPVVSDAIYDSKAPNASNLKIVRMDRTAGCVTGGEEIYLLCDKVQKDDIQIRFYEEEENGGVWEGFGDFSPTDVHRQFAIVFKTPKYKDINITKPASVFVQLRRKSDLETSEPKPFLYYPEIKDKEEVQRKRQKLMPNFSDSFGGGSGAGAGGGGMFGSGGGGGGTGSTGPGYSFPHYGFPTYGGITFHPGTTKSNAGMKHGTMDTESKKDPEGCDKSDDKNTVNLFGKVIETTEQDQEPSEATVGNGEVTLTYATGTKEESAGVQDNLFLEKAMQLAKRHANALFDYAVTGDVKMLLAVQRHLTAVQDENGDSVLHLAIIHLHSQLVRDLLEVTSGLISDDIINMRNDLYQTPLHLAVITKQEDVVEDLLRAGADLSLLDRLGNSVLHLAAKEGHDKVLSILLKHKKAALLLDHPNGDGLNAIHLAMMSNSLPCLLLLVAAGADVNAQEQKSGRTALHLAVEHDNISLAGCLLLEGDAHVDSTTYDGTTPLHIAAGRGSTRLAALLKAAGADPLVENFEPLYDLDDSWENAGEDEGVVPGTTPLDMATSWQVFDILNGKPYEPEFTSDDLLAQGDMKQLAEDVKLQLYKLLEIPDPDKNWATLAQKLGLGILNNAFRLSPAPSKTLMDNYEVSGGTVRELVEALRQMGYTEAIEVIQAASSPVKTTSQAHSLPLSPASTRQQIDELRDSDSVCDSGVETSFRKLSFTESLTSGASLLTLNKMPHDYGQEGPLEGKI
T1 sequence (Q00653 whole entry, looked up): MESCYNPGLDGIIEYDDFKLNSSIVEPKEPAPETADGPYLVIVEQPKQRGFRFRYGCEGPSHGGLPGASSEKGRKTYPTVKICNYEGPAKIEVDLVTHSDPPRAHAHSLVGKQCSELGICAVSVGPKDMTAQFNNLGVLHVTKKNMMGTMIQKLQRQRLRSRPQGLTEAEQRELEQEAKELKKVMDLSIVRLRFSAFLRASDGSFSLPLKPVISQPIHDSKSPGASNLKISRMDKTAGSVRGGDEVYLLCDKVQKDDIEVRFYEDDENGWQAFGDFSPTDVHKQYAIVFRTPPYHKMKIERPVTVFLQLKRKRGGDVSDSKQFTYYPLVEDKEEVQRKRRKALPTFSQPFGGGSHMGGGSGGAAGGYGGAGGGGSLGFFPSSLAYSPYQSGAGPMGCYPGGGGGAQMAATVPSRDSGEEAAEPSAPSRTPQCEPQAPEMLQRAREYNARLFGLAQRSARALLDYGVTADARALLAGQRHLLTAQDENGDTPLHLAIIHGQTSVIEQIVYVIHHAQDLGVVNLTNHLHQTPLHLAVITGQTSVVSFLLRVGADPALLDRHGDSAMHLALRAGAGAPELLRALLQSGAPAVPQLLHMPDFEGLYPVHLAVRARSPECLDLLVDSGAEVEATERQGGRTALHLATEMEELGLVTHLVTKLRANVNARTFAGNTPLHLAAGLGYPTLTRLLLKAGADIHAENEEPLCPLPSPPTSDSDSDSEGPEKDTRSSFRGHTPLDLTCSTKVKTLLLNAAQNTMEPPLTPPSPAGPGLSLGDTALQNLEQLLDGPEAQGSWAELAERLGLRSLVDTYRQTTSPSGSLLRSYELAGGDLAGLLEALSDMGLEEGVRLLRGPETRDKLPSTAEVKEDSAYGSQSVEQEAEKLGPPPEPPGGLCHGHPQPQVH
T1 sequence (Q04206 whole entry, looked up): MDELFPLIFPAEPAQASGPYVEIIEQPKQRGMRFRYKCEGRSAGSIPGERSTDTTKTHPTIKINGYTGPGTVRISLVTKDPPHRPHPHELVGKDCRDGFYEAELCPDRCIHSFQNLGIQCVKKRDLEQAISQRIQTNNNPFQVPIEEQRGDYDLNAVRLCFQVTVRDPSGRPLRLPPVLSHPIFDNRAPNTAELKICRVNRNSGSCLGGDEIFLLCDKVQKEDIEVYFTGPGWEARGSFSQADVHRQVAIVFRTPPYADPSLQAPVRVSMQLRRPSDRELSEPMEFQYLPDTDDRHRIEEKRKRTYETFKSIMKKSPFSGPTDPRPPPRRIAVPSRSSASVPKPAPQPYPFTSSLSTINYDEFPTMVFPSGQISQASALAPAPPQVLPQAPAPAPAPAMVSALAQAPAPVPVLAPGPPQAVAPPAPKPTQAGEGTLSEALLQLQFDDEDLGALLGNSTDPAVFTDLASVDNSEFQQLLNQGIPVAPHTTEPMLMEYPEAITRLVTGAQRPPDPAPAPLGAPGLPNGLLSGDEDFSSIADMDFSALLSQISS
Method in brief: (§2)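 HEK-293 at 70% confluence transfected by calcium phosphate with NF-kB luciferase ([…]) and b-Gal ([…]) plasmids, 6–8 h, then fresh serum medium 12 h; treated 48 h, lysed, luciferase read and normalized to b-galactosidase. Three independent experiments.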

[28] = biological target: T1, Nuclear factor NF-kappa-B complex (Homo sapiens); assay: Inhibition of NFkappaB (unknown origin) expressed in HEK293 cells assessed as reduction in transcriptional activity at 10 uM after 48 hrs by luciferase reporter gene assay; format: cell-based; method in brief: as §2
[29] = system: HEK293; assay: Increase in Bax expression in HEK293 cells at LC50 level after 48 hrs by Western blot method; format: functional, cell-based; conditions: Homo sapiens
[30] = system: HEK293; assay: Reduction in Bcl-xL expression in HEK293 cells at LC50 level after 48 hrs by Western blot method; format: functional, cell-based; conditions: Homo sapiens
[31] = system: HEK293; assay: Increase in PARP cleavage in HEK293 cells at LC50 level after 48 hrs by Western blot method; format: functional, cell-based; conditions: Homo sapiens
[32] = system: HEK293; assay: Increase in p53 expression in HEK293 cells at LC50 level after 48 hrs by Western blot method; format: functional, cell-based; conditions: Homo sapiens
[33] = system: HEK293; assay: Reduction in NFkappaB expression in HEK293 cells at LC50 level after 48 hrs by Western blot method; format: functional, cell-based; conditions: Homo sapiens
[34] = system: HEK293; assay: Increase in Bax expression in p53 deficient HEK293 cells at LC50 level after 48 hrs by Western blot method; format: functional, cell-based; conditions: Homo sapiens
[35] = system: HEK293; assay: Reduction in Bcl-xL expression in p53 deficient HEK293 cells at LC50 level after 48 hrs by Western blot method; format: functional, cell-based; conditions: Homo sapiens
[36] = system: HEK293; assay: Increase in PARP cleavage in p53 deficient HEK293 cells at LC50 level after 48 hrs by Western blot method; format: functional, cell-based; conditions: Homo sapiens
[37] = system: HEK293; assay: Increase in p53 expression in p53 deficient HEK293 cells at LC50 level after 48 hrs by Western blot method; format: functional, cell-based; conditions: Homo sapiens
[38] = system: HEK293; assay: Reduction in NFkappaB expression in p53 deficient HEK293 cells at LC50 level after 48 hrs by Western blot method; format: functional, cell-based; conditions: Homo sapiens
[39] = Binding affinity to GC-28 DNA (unknown origin) minor groove by DAPI staining based spectrophotometry
Method in brief: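 DAPI–DNA complex fluorescence read at 460 nm emission band; test compound added to the preformed complex and loss of fluorescence followed.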

[40] = system: MCF7; assay: Cytotoxicity against human MCF7 cells; format: functional
Method in brief: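 MTT viability: 10,000 cells/well, 48 h exposure to increasing concentrations, MTT 2.5 mg/mL for 6 h at 37 °C, NP-40/HCl solubilization, absorbance 570 nm. MCF-7 in DMEM with 10% FBS; MCF-10A normal cells run alongside. LC50 from three independent experiments.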

`C[C@]1(CO)[C@H]2CC[C@@]3(CO3)[C@@H](C/C=C3/C(=O)OC[C@H]3OC(=O)CCl)[C@]2(C)CC[C@H]1O` showed a CC50 [1] of 31 µM, an LC50 [2] of 37 µM and a Retention_time [3] of 37.1 min.

In the case of `COc1cc([C@@H]2c3cc4c(cc3[C@@H](O[C@@H]3O[C@@H]5CO[C@@H](C)O[C@H]5[C@H](O)[C@H]3O)[C@H]3COC(=O)[C@H]23)OCO4)cc(OC)c1O` [ETOPOSIDE], the CC50 [1] is reported as 18 µM and the LC50 [2] is reported as 28 µM.

With `C[C@]1(CO)[C@H]2CC[C@@]3(CO3)[C@@H](C/C=C3/C(=O)OC[C@H]3OC(=O)CI)[C@]2(C)CC[C@H]1O` the Activity [4] was “Active”, the Activity [5] was “Active” and the Activity [6] was “Dose-dependent effect”. The CC50 [1] was 12 µM, the LC50 [2] was 30 µM and the CC50 [7] was 7 µM. The LC50 [8] was greater than 40 µM, the Retention_time [3] was 31.4 min and the Activity [9] was 62.05%. It also gave an Activity [10] of 77.99%, an Activity [11] of 79.55% and an Activity [12] of 92.93%. For the same compound, the Activity [13] was 25.38%, the Activity [14] was 15.61% and the Activity [15] was 14.98%. It also gave an Activity [16] of 5.37%, an Activity [17] of 9.87% and an Activity [18] of 4.98%. The Activity [19] was 4.63%, the Activity [20] was 1.18% and the Activity [21] was 2.7%. It also gave an Activity [22] of 1.41%, an Activity [23] of 1.31% and an Activity [24] of 0.52%. For the same compound, the “fold change (FC)” value [25] was greater than 6, the Activity [26] was “Active” and the inhibition [27] was “Dose-dependent effect”. For the same compound, the fold change (FC) [28] was 5, the Activity [29] was “Active” and the Activity [30] was “Active”. The Activity [31] was “Active”, the Activity [32] was “Active” and the Activity [33] was “Active”. For the same compound, the Activity [34] was “inactive”, the Activity [35] was “inactive” and the Activity [36] was “inactive”. The Activity [37] was “inactive”, the Activity [38] was “inactive” and the Activity [39] was “Active”.

Compound `C[C@]1(CO)[C@H]2CC[C@]3(CO3)[C@@H](C/C=C3/C(=O)OC[C@H]3OC(=O)CI)[C@]2(C)CC[C@H]1O` has a CC50 [1] of 25 µM, an LC50 [2] of 42 µM and a Retention_time [3] of 30.2 min.

For `C=C1CC[C@@H]2[C@](C)(CO)[C@H](O)CC[C@@]2(C)[C@@H]1C/C=C1/C(=O)OC[C@H]1OC(=O)CBr`, the Activity [4] was “Active”, the Activity [5] was “Active” and the Activity [6] was “Dose-dependent effect”. For the same compound, the CC50 [1] was 12 µM, the LC50 [2] was 45 µM and the CC50 [7] was 8.4 µM. It also gave an LC50 [8] greater than 40 µM, a Retention_time [3] of 24.5 min and an Activity [9] of 60.44%. It also gave an Activity [10] of 67.33%, an Activity [11] of 76.62% and an Activity [12] of 88.84%. For the same compound, the Activity [13] was 25.16%, the Activity [14] was 19.57% and the Activity [15] was 14.98%. The Activity [16] was 9.01%, the Activity [17] was 10.44% and the Activity [18] was 10.28%. The Activity [19] was 6.69%, the Activity [20] was 1.57% and the Activity [21] was 3.96%. For the same compound, the Activity [22] was 2.82%, the Activity [23] was 1.71% and the Activity [24] was 0.58%. The “fold change (FC)” value [25] was greater than 4, the Activity [26] was “Active” and the inhibition [27] was “Dose-dependent effect”. For the same compound, the fold change (FC) [28] was 5, the Activity [29] was “Active” and the Activity [30] was “Active”. For the same compound, the Activity [31] was “Active”, the Activity [32] was “Active” and the Activity [33] was “Active”. For the same compound, the Activity [34] was “inactive”, the Activity [35] was “inactive” and the Activity [36] was “inactive”. The Activity [37] was “inactive”, the Activity [38] was “inactive” and the Activity [39] was “Active”.

For `C=C1CC[C@@H]2[C@](C)(CO)[C@H](O)CC[C@@]2(C)[C@@H]1C/C=C1/C(=O)OC[C@H]1OC(=O)CCl`, the CC50 [1] was 20 µM, the LC50 [2] was 25 µM and the Retention_time [3] was 23.2 min.

Work on `C=C1CC[C@@H]2[C@](C)(CO)[C@H](O)CC[C@@]2(C)[C@@H]1C/C=C1/C(=O)OC[C@H]1OC(C)=O` yielded a GI50 [40] of 5.49 µM.
